First the molecules themselves.
B1: tRNA (parent)
chain: GUUCCGUUGGCGUAAUGGUAACGCGUCUCCCUCCUAAGGAGAAGACUGCGGGUUCGAGUCCCGUACGGAACG

These results are taken from the RNAGym collection of RNA variant scans (doi:10.1126/science.aae0568).

This sample holds only a part of the variants without activity.

The data set covers variants of B1. The data set is described as follows: yeast fitness relative to wild type (ratio to wild type); higher = fitter; tRNA-Arg(CCU), competitive growth, 37 C, YPD. The method, boiled down: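 Variants of the tRNA-Arg(CCU) gene were chemically synthesised with a 3% per-site mutation rate across 69 sites and placed at the native genomic locus in Saccharomyces cerevisiae. Six parallel replicates of the pooled strains were competed in YPD at 37°C for 24 hours, and gene amplicons from the start and end populations were read by 100-nucleotide paired-end sequencing. Darwinian fitness relative to wild type was derived from changes in genotype frequencies. Genotypes required ≥ 100 starting reads, and estimates < 0.5 were set to 0.5.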
For the variant U16G G41A A69U, the yeast fitness stood at 0.527.

G18C G44A G63C A65C: the yeast fitness was at most 0.5.

For the variant G18A C24G G56A C66U, the yeast fitness is at most 0.5.

Turning to G18A G25C C49U, the yeast fitness was found to be 0.74.

With U16C U28C, the yeast fitness came to 0.859.

Turning to G17C C27U A65C, the yeast fitness amounted to 0.54.

As for G17C C29U A37C A69U, the yeast fitness is at most 0.5.

On to G17C G25A C49A A69U, for which the yeast fitness was at most 0.5.

Consider G18A C22U C30U C33U A45C, for which the yeast fitness is at most 0.5.

Consider G17A C46G U54C, for which the yeast fitness turned out to be 0.562.

G18A U19C: the yeast fitness came to 0.79.

Consider G17C, for which the yeast fitness stood at 0.7.

As to G17A, the yeast fitness was 0.835.

On to G17U, for which the yeast fitness is 0.851.

Take G17C C62G: the yeast fitness was found to be 0.57.

As to U19A A45U C46U, the yeast fitness is 1.07.

For G18A C31G, the yeast fitness was found to be 0.666.

Take G18A C31U: the yeast fitness came to 0.663.

As to G18A U32C A69C, the yeast fitness was 0.549.

As to G18A C33G U53A, the yeast fitness is at most 0.5.

For G18A C30G C34G, the yeast fitness is at most 0.5.

For the variant G18A U47C A57U, the yeast fitness was at most 0.5.

For G18C A42U U54A G58C, the yeast fitness was 0.574.

With G17C C22G C24A C62A A70C, the yeast fitness was determined as 0.57.

In the case of G18A C24G C66U, the yeast fitness was at most 0.5.

Consider G18C G23A G25C A37G A43C C55G C62G, for which the yeast fitness was at most 0.5.

As for G18U C34U, the yeast fitness is at most 0.5.

As to G17A A37C, the yeast fitness is 0.681.

As to G17C A20C, the yeast fitness turned out to be 0.54.

For G17A A37C C55U, the yeast fitness is 0.56.

For G17A U19A A21C G44C, the yeast fitness was at most 0.5.

For the variant G18C C31G G44C G48C C66U, the yeast fitness was at most 0.5.

Consider G17A C22U, for which the yeast fitness was found to be 0.737.

Consider G18C C31G G44C, for which the yeast fitness came to 0.658.

On to G18C G44A, for which the yeast fitness turned out to be 0.604.

On to G17A C55U, for which the yeast fitness amounted to 0.681.

As to U16G C29U C46U G67C A69U, the yeast fitness stood at 0.521.

Regarding U19A C24G C29U G52C U64G, the yeast fitness was at most 0.5.

With G18C C34U, the yeast fitness was at most 0.5.

For G17A C30U A40U A57U, the yeast fitness is at most 0.5.

In the case of G18A C31A G44A, the yeast fitness stood at 0.534.

With G18C A57U, the yeast fitness is 0.555.

Consider U19A C30A, for which the yeast fitness was found to be 0.812.

Regarding G17A A20G C29U C33U C60G, the yeast fitness was at most 0.5.

Take U16G C24U C49G C66U: the yeast fitness was at most 0.5.

As to U16G C27U U28A G52C U54A C66U, the yeast fitness is at most 0.5.

Take G18A U54C: the yeast fitness was 0.646.

With G17A A21G U28G, the yeast fitness turned out to be 0.608.

With U19A A21G, the yeast fitness turned out to be 0.987.

For the variant G17A C22A A45C C46U C49U, the yeast fitness is at most 0.5.

As to G18C C30U U32A C34G A45C U47G A57G, the yeast fitness was determined as 0.688.

As for G17A C24U C34A A40G C61U A69U, the yeast fitness was at most 0.5.

Regarding G18A C24U G56A, the yeast fitness worked out at 0.674.

Take U16C U32A: the yeast fitness came to 0.682.

As for U16C U32C, the yeast fitness amounted to 0.918.

Take G17C C29U: the yeast fitness came out at 0.545.

With G18C G67A A69C, the yeast fitness is at most 0.5.

In the case of G17A C46U A65C, the yeast fitness was 0.658.

With G17A C34U U47A G68C, the yeast fitness was at most 0.5.

As to G18A C24A C62U, the yeast fitness amounted to 0.536.

With U16G G41C A45U G51A C61U A70C, the yeast fitness came to 0.639.

Turning to G17C G48A, the yeast fitness was determined as 0.685.

With G18A G23C C30G A36U, the yeast fitness is at most 0.5.

Take G18A U26G A42U A65G C66G G68A: the yeast fitness is at most 0.5.

As to G17A C29U C34A, the yeast fitness was at most 0.5.

Consider G17C A40G A42C A45U U54C, for which the yeast fitness is at most 0.5.

As to G18C A65G, the yeast fitness was 0.62.

Consider G17C A43C G51A, for which the yeast fitness was at most 0.5.

Consider G18A C22G C24G, for which the yeast fitness was at most 0.5.

For the variant G18C C34G A45C C66U, the yeast fitness was 0.775.

As to G17A C29U G67A, the yeast fitness worked out at 0.553.

For G17C C24U C49U U59A, the yeast fitness worked out at 0.533.

As for U16G A20U C60G, the yeast fitness is at most 0.5.

As to G17C U47G, the yeast fitness is at most 0.5.

As for G18U U26A G67C, the yeast fitness is at most 0.5.

As for G18A C22G C31U, the yeast fitness was 0.682.

Consider G18C C24A A36U, for which the yeast fitness was at most 0.5.

On to G17C C24A A45C G52A, for which the yeast fitness was at most 0.5.

For the variant G18C A20C C22U C31U C61U, the yeast fitness is at most 0.5.

On to G17A U28C A42C U47A C66U, for which the yeast fitness was at most 0.5.

Turning to G18A C33A G44A U64C, the yeast fitness is at most 0.5.

In the case of U16G G38C, the yeast fitness worked out at 0.653.

On to G17A C30G A40G C60A, for which the yeast fitness stood at 0.678.

Turning to G18C G50A, the yeast fitness came out at 0.609.

For U19A C22G C24U C33G, the yeast fitness was found to be 0.674.

Turning to G17U G25A U28G G58A C66G, the yeast fitness was at most 0.5.

For the variant U16G A20U G38A, the yeast fitness was 0.538.

G18C C30G U32C A69U: the yeast fitness was at most 0.5.

For G17C C22G C55G C60A, the yeast fitness was at most 0.5.

With G17C U28G G48A A69C, the yeast fitness is at most 0.5.

In the case of G18C A42U G48C G68C A69U, the yeast fitness was at most 0.5.

Turning to G18A A36G A42U, the yeast fitness worked out at 0.691.

For the variant G17A G18C G39C A65U, the yeast fitness was at most 0.5.

With G18A A20U, the yeast fitness came to 0.721.

G18A A20G: the yeast fitness worked out at 0.613.

Consider U19A A43U A45C G67C, for which the yeast fitness is at most 0.5.

In the case of U19A A20U U53C, the yeast fitness was at most 0.5.

With U19A C24G C27U C30A A36G G52C, the yeast fitness is at most 0.5.

For G17A U32A, the yeast fitness amounted to 0.691.

In the case of U16G A36C G39C G63A A65U, the yeast fitness is at most 0.5.

Regarding G18A G25A C29G C34A, the yeast fitness was at most 0.5.

Turning to G17A G63A, the yeast fitness was 0.744.

Regarding G17A G63C, the yeast fitness is 0.579.

Consider U16C U47C C60U C62A, for which the yeast fitness was at most 0.5.

For U19A C29U C55A A57C U59C, the yeast fitness is at most 0.5.

With U16G C22A C62A, the yeast fitness was at most 0.5.

On to U16G C29U C30U, for which the yeast fitness was at most 0.5.

As for G18C G25C U47C, the yeast fitness was at most 0.5.

For the variant G18C U47C, the yeast fitness worked out at 0.658.

With G17C U28G C29U A37C A65C, the yeast fitness was at most 0.5.

As for G17C U35G, the yeast fitness is 0.554.

G17C A42C C66U: the yeast fitness was at most 0.5.

Consider G18A A40G A70C, for which the yeast fitness was at most 0.5.

As to U16C U32C C49A, the yeast fitness turned out to be 0.617.

Consider G17C U28A C34G G38A G51A, for which the yeast fitness worked out at 0.512.

On to G18C C22G G38A, for which the yeast fitness was at most 0.5.

In the case of G18A U47C C62A, the yeast fitness is at most 0.5.

Consider U16G A57G C62G C66U, for which the yeast fitness was 0.517.

Regarding G17C G18C G44C U59A, the yeast fitness was at most 0.5.

With G18C G68C, the yeast fitness was determined as 0.556.

Consider G18C C62G G67U, for which the yeast fitness was at most 0.5.

For the variant G17A C22U C27A C30G, the yeast fitness is at most 0.5.

Turning to G18A C22U C24G, the yeast fitness is at most 0.5.

For G17C C22G C24A C62A, the yeast fitness is at most 0.5.

Take U16G C29U C31A C46U: the yeast fitness amounted to 0.716.

G17C C46A A65C: the yeast fitness was at most 0.5.

For G17C G50C, the yeast fitness came to 0.536.

Turning to G17A C22G C27A G63A, the yeast fitness was found to be 0.538.

Turning to G17C C29U A37C A65C, the yeast fitness is 0.555.

In the case of G18A U59A, the yeast fitness amounted to 0.76.

As for G18A A21C U32G, the yeast fitness was found to be 0.614.

In the case of G17C U53A C60A G67A, the yeast fitness is at most 0.5.

On to G17A C22G C33U C62A, for which the yeast fitness is at most 0.5.

As to G18A A37C C55U A57G, the yeast fitness is at most 0.5.

G17A G25C A65U: the yeast fitness stood at 0.625.

On to G17C G38C A43C A69U, for which the yeast fitness was at most 0.5.

Regarding U19A C29G U54C, the yeast fitness is at most 0.5.

Consider G18A C31A C60A, for which the yeast fitness is at most 0.5.

As to G17A C24G C33U A37U, the yeast fitness was at most 0.5.

G17C A20U C66A: the yeast fitness was at most 0.5.

G18C C61A: the yeast fitness amounted to 0.627.

Regarding G17A C24G C27G C62U G67A, the yeast fitness was at most 0.5.

On to G18C C29U C30U A37G C49U G67A, for which the yeast fitness was at most 0.5.

As for U16G C62A, the yeast fitness was found to be 0.643.

For G18A A37G, the yeast fitness stood at 0.547.

Take G18C G50A C62A: the yeast fitness was at most 0.5.

For the variant G17A C31A, the yeast fitness was 0.706.

For G17A C31G, the yeast fitness stood at 0.85.

In the case of U16G U28G C34U C49U G63C, the yeast fitness is at most 0.5.

G17C G58C C62U: the yeast fitness was at most 0.5.

Turning to U19A C30U C31A G58A G67C, the yeast fitness is at most 0.5.

With G18C G52C C60U, the yeast fitness was 0.591.

With G18U A21U G52A, the yeast fitness is at most 0.5.

On to U16G C60A, for which the yeast fitness turned out to be 0.606.

Take U19A A21C G25C G68C: the yeast fitness came to 0.752.

For the variant U16G C30U C46G, the yeast fitness is 0.541.

Turning to U16G A36G A65G, the yeast fitness was at most 0.5.

Take G17C C34U C61U: the yeast fitness was determined as 0.55.

With G18C C31G C55G A57C, the yeast fitness is at most 0.5.

Regarding G17A C30G G67C, the yeast fitness was at most 0.5.

Consider G17A U35G G48C C66U, for which the yeast fitness was determined as 0.535.

In the case of G18A C29U U35A A70U, the yeast fitness is at most 0.5.

For the variant G18A U32C A70G, the yeast fitness came to 0.599.

As to G18A U19C C27G C61A U64G, the yeast fitness was at most 0.5.

As for G18C C22G G56A, the yeast fitness was determined as 0.568.

As to U16G C34G A37C, the yeast fitness was 0.706.

Take G18A A40G C62A A65U C66U: the yeast fitness was at most 0.5.
